In the library only some 2.4% were active in any assay of this set; here they are far more common.
HNF4A DNA FP = change in binding of human HNF4 alpha to DNA; HNF4a-FITC DNA binding, fluorescence polarization, 1 h; 360,000 compounds, 0.3% hits; P41235; activity change, % at 10 µM; in the data active = activity change above about 30%, passing the limit was not always enough
Rin1 Abl inh = inhibitors of human Rin1-Abl protein interaction; P00519+Q13671; TR-FRET Rin1/Abl binding, biochemical; inhibition, % at 7.35 µM; 360,000 compounds, 0.4% hits; in the data active = inhibition above about 5%, passing the limit was not always enough
CSN deneddyl inh = inhibitors of human CSN-mediated cullin deneddylation; Q92905; Purified CSN, SCF-Nedd8-OG deneddylation, fluorescence polarization; inhibition, % at 12.5 µM; 360,000 compounds, 0.38% hits; AID 651999;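 active = pattern-corrected inhibition above about 35%, with an unprinted fluorescence ratio check between 0.5 and 1.5, limit read from the data, passing the limit was not always enough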
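Material: purified human Csn5 enzyme expressed in HEK293T cells / Medium: Tris buffer pH 7.5, NaCl, DTT, Tween-20, trehalose, ovalbumin / Compound dosing: 12.5 µM single point / Schedule: 90 min incubation of compound, enzyme and substrate at room temperature / Signal: fluorescence polarization of the substrate / Control set: no-enzyme wells high, enzyme-with-substrate wells low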
Rpn11 inh = inhibitors of human proteasome Rpn11. human 26S proteasome, Ub4-pepOG fluorescence polarization; 20S core pre-blocked with epoxomicin. 360,000 compounds, 0.59% hits. inhibition, % at 20 µM. AID 588493;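 active = inhibition at 20 µM, scaled to each plate's controls, above about 33%, limit read from the data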
Target sequence (O00487 whole entry, looked up): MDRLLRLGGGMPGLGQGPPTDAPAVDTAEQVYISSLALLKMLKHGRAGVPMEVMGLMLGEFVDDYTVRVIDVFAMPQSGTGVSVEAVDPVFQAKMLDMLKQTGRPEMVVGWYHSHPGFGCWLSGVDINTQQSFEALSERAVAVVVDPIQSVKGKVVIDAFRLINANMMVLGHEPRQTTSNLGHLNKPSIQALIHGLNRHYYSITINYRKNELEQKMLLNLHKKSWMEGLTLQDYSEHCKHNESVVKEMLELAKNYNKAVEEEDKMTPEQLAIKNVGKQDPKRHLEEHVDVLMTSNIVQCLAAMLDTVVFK
Neddylation inh = cullin neddylation inhibition; P61081+Q13564; TR-FRET cullin neddylation, biochemical; inhibition, % at 25 µM; 360,000 compounds, 0.58% hits; AID 651699; in the data active = inhibition above about 36%
TPT1 inhibitor = blocks Candida albicans tRNA 2'-phosphotransferase | inhibition, % at 5 µM | recombinant caTPT1, FP RNA substrate dephosphorylation | 300,000 compounds, 0.81% hits;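 active = inhibition above the mean of all tested compounds plus 3 SD, set per screening campaign, cut at about 24% in these data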
Hits are given with their value; n = inactive; x = not tested or not shown.

SMILES	HNF4A DNA FP	Rin1 Abl inh	CSN deneddyl inh	Rpn11 inh	Neddylation inh	TPT1 inhibitor
O=C(c1noc2c1CCCC2)N1CCCC(N2CCN(c3ccccc3F)CC2)C1 (configuration not stated)	n	n	n	n	n	n
CCCN(CC(=O)Nc1ccccc1C)C(=O)c1ccc(-c2ccc(C(C)=O)cc2)o1	n	n	n	n	61	n
CCN1C(=O)N[C@@H](c2cccs2)C(C(C)=O)=C1C	n	n	n	n	n	n
O=C(CN1c2cccc3cccc(c23)S1(=O)=O)N1CCOCC1	n	n	n	n	46.6	n
CN(Cc1nccs1)C(=O)c1cc(COc2cccc3cnccc23)on1	n	n	n	n	57	n
C[C@@H](C(=O)N[C@H](C(=O)O)c1ccccc1)n1nnc2ccccc2c1=O	n	n	n	n	n	n
CC(=O)NC(=S)NNC(=O)C(c1ccccc1)c1ccccc1	n	n	77.5	n	n	n
CC(C)CN(C(=O)c1ccc(N2CCCC2=O)cc1)c1c(N)n(Cc2ccccc2)c(=O)[nH]c1=O	n	n	n	n	n	x
COC(=O)[C@]1(Cc2ccccc2)N[C@H](CN(C)S(=O)(=O)c2ccc(C(C)(C)C)cc2)[C@@H]2C(=O)N(C)C(=O)[C@@H]21	n	n	n	n	n	x
CCn1c(SCC(=O)Nc2ccc(-c3nc4ccc(C)cc4s3)cc2)nnc1-c1ccccc1	x	x	x	x	x	n
O=C(CCc1nnc(-c2ccc(-c3ccccc3)cc2)o1)N1CCCCC1	n	n	n	n	n	n
Cc1ccc(-c2c(C(=O)N/N=C/c3ccc4c(c3)OCO4)nnn2-c2nonc2N)cc1	n	n	n	n	49.6	n
Cc1cc(/C=C(\C#N)C(=O)NC2CCCCCC2)c(C)[nH]1	n	n	n	n	n	n
COc1ccc(C(=O)OCC(=O)N2c3ccccc3CC2C)cc1S(=O)(=O)N1CCOCC1 (configuration not stated)	n	n	n	n	n	x
CC(=O)Nc1ccc2c(c1)C(=O)N(c1ccc(C)cc1)C2=O	n	n	n	n	n	n
CC(C)N1CCN(Cc2ccoc2)CC1CCO (configuration not stated)	n	n	n	n	n	n
CCN(CC)S(=O)(=O)c1ccc2c3c(cccc13)C(=O)N2	n	n	n	n	49	n
Cc1nc(/C=C/c2ccccc2)cc(/C=C/c2ccccc2)n1	n	n	n	n	n	n
CCc1ccc(S(=O)(=O)N2CCN(c3ccccc3OC)CC2)cc1	n	n	n	n	n	n
COc1ccc(-c2nc3nc(C)c(Cc4ccccc4)c(=O)n3[nH]2)cc1	n	n	n	n	45.9	n
CCCCCC(=O)N/N=C/c1ccc(N(C)C)cc1	n	n	n	n	42.5	n
COc1cc(NC(=O)COc2ccccc2C)ccc1NC(=O)c1ccco1	n	n	n	n	46	n
CCC(CC)CN1CCC(CN2C(=S)NC[C@@H]2[C@@H](C)CC)CC1	n	n	n	n	n	x
Cc1cc(C)c(C)c(S(=O)(=O)Nc2ccccc2C(=O)NCCCn2ccnc2)c1C	n	n	n	n	38	x
CN(C)c1ccc(/C=N/NC(=O)CNC(=O)c2ccc3c(c2)OCCO3)cc1	n	n	n	n	58.0	n
SMILES	HNF4A DNA FP	Rin1 Abl inh	CSN deneddyl inh	Rpn11 inh	Neddylation inh	TPT1 inhibitor
COC(=O)[C@H]1[C@@H](C)N(Cc2ccccc2)C(=O)N[C@H]1c1ccccc1	n	n	n	n	n	n
Cc1nc2c(c3c1[nH]c1ccccc13)C(=O)CC(C)(C)C2	n	n	n	n	46	n
CC1=C(C(=O)Nc2ccccc2)C(c2ccccc2[N+](=O)[O-])NC(=O)N1 (configuration not stated)	n	n	n	n	n	n
Cc1ccc2ccc(C(Nc3cccc(C(F)(F)F)c3)c3cccnc3)c(O)c2n1 (configuration not stated)	n	n	n	n	48.3	n
O=C(O)CCC(=O)N1N=C(c2cccs2)CC1c1cn(-c2ccccc2)nc1-c1ccccc1 (configuration not stated)	n	n	n	n	40	n
CN1C(=O)c2ccccc2NC(=O)[C@]12O[C@@H]2c1cccc(O)c1	n	n	n	n	n	24.1
CC(=O)Nc1ccc(N(C(=O)CNC(=O)c2ccco2)C(C(=O)NC2CCCC2)c2ccco2)cc1 (configuration not stated)	n	n	n	n	n	n
O=C(NCc1ccccn1)c1ccc(CNS(=O)(=O)c2cccc(Cl)c2)cc1	n	n	n	n	n	n
COc1cc(COC(=O)c2cnc(C)cn2)c(OC)cc1Br	n	n	n	n	n	n
Cc1ccccc1S(=O)(=O)c1c(C)cc(C)n(C)c1=O	n	n	42.9	n	n	n
CC1(C)Cc2c(C#N)c(NCCO)nc(-c3ccco3)c2CO1	n	n	n	n	39.2	n

Screening results as filed in PubChem.
